The record followed here is ChEMBL document CHEMBL1143361, “Tetracyclic indole inhibitors of hepatitis C virus NS5B-polymerase” (Bioorg Med Chem Lett, 2009).

The source made the active and inactive calls. The calls are words filed in the database; no cut-off is given here.

As a reminder, the IC50 is the midpoint of a concentration-inhibition curve. Broadly, the EC50 is the concentration giving half of the maximal effect. A word on the Kp: it is tissue or fluid exposure divided by exposure in the circulation. As a reminder, the bioavailability is dose-corrected exposure relative to a reference, in per cent. As usually defined, the AUC is the area under the concentration-time curve, a measure of exposure. One may read the clearance as the volume of plasma or blood freed of the substance per unit of time. What is called CLint scaled is a measure of how fast metabolising enzymes remove a compound, apart from limits set by blood flow.

A short description of data set [1]: Inhibition of HCV NS5B Cdelta21 in presence of heterogenic template RNA. Set-up: species or system Hepacivirus hominis. In outline: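 Purified NS5B enzyme (C-terminal 21-residue deletion) assayed with heterogenic template RNA. IC50 is the mean of at least two experiments.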
The subject of the next data set is Hepatitis C virus. Kind of data set: Antiviral activity against Hepatitis C virus infected in human HUH7 cells by replicon assay. It counts as functional, organism-based, Hepacivirus hominis. As to conditions: Huh-7. Summed up: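 Subgenomic HCV RNA replicon in HUH-7 cells, adapted from the Bartenschlager procedure, run in 10% fetal calf serum unless otherwise stated. EC50 is the mean of at least two experiments.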
(In antiviral work, replicon cells carry a viral genome segment that copies itself.)

Data set [2] is described as follows: Fraction unbound in rat plasma. The class given is ADME, cell-free.
A short description of data set [3]: Fraction unbound in dog plasma. It counts as ADME, cell-free, Canis lupus familiaris.
Data set [4] is described as follows: Fraction unbound in human plasma. It counts as ADME, cell-free.
Data set [5] can be described thus: Ratio of drug level from liver to plasma in po dosed rat after 6 hrs. It counts as ADME, organism-based. In outline:
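Rats dosed orally; compound concentrations in liver and plasma measured 6 h after administration and expressed as a liver/plasma ratio.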

A short description of data set [6]: Oral bioavailability in rat. The class given is ADME, organism-based. As to conditions: in vivo. In outline:
(§1)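 Given as HCl or trifluoroacetate salts, intravenously (vehicle 20% DMSO/60% PEG400/20% H2O) and orally (vehicle PEG400); n = 3. AUC reported with the dose in mpk; oral bioavailability and plasma clearance are derived from these dosings.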

The nature of data set [7]: AUC in rat. It counts as ADME, organism-based. As to conditions: plasma. In outline: as §1
Data set [8] can be described thus: Plasma clearance in rat. The class given is ADME, organism-based. Summed up: as §1
Data set [9] is described as follows: Intrinsic clearance in rat liver microsomes in presence of NADPH. It counts as ADME, Microsome. In outline: (§2)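 Incubated with liver microsomes (rat, dog, rhesus or human) in the presence of NADPH. Intrinsic clearance is expressed in ml/min/kg.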
In general terms: Microsomes from liver hold many membrane-bound enzymes, among them those of drug oxidation.

The nature of data set [10]: Oral bioavailability in dog. The class given is ADME, organism-based, Canis lupus familiaris. As to conditions: in vivo. In outline: as §1
A short description of data set [11]: AUC in dog. The class given is ADME, organism-based, Canis lupus familiaris. As to conditions: plasma. Summed up:
as §1

Data set [12] in a line: Plasma clearance in dog. The class given is ADME, organism-based, Canis lupus familiaris. Summed up:
as §1

The nature of data set [13]: Intrinsic clearance in dog liver microsomes in presence of NADPH. It counts as ADME, Canis lupus familiaris, Microsome. Summed up: as §2
A short description of data set [14]: Intrinsic clearance in rhesus monkey liver microsomes in presence of NADPH. The class given is ADME, Macaca mulatta, Microsome. In outline:
as §2

Data set [15] can be described thus: Intrinsic clearance in human liver microsomes in presence of NADPH. It counts as ADME, Microsome. In outline: as §2
A short description of data set [16]: Protein binding in human plasma. As to conditions: read-out: PPB (converted). It counts as ADME, cell-free.
The subject of a further data set is Hepatocyte. Description: Metabolic stability in human hepatocytes after 4 hrs by HPLC. It counts as ADME, cell-based. In outline: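 [3H]-labelled compound incubated 4 h with human hepatocytes. Analysis by HPLC with radiochromatographic detection.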
A short description of data set [17]: Metabolic stability in po dosed rat assessed as urinary excretion. It counts as ADME, organism-based. As to conditions: urine, read-out: Stability.
A short description of data set [18]: Metabolic stability in po dosed rat assessed as biliary excretion. The class given is ADME, organism-based. As to conditions: bile, read-out: Stability.
The nature of data set [19]: Metabolic stability in po dosed dog assessed as urinary excretion. The class given is ADME, organism-based, Canis lupus familiaris. As to conditions: urine, read-out: Stability.
Data set [20] addresses T1, Nuclear receptor subfamily 1 group I member 2 (Homo sapiens, UniProt O75469).
T1 sequence (O75469 whole entry): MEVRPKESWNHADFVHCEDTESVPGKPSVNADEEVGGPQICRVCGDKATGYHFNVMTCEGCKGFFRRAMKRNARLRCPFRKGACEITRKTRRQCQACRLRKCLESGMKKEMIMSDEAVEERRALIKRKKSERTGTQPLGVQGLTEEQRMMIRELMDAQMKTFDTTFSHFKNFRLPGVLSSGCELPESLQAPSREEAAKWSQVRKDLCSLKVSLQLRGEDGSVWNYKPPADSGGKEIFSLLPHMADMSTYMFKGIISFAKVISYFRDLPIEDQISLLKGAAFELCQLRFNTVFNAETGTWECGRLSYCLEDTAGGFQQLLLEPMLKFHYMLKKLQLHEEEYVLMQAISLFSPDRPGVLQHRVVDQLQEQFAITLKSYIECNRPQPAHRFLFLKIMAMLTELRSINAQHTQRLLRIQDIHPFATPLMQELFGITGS
Description: Activity at human PXR at 10 uM by reporter gene assay. In general terms: A reporter such as luciferase makes a cellular process visible.

In another data set the target is Cytochrome P450 3A4 (Homo sapiens, UniProt P08684). Kind of data set: Inhibition of CYP3A4 in human liver microsomes. It counts as ADME, Microsome.
Sequence of Cytochrome P450 3A4 (P08684 whole entry): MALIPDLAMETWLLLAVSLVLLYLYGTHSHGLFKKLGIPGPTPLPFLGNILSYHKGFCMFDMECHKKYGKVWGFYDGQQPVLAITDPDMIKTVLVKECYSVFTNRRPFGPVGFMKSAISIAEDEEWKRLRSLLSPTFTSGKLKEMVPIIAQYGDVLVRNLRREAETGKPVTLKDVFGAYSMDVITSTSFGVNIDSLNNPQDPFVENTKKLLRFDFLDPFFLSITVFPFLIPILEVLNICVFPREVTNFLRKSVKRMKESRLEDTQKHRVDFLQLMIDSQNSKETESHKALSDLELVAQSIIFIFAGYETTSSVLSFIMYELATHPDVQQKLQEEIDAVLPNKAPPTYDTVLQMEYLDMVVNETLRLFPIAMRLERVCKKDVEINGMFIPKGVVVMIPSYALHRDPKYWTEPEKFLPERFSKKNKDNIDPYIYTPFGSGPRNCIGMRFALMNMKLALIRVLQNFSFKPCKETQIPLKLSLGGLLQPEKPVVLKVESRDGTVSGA
The species entered for a further data set is Homo sapiens. Description: Inhibition of human DNA polymerase.
For another data set, the system named is Canis familiaris. Kind of data set: Cardiotoxicity in anesthetized dogs assessed as prolongation of QT interval up to 10 mg/kg. As to conditions: dog, in vivo. Set-up: dose 10 mg/kg. It counts as toxicity, organism-based, Canis lupus familiaris.
Data set [21] is described as follows: Oral bioavailability in rhesus monkey. The class given is ADME, organism-based, Macaca mulatta. As to conditions: in vivo. Summed up:
as §1

Data set [22] in a line: AUC in rhesus monkey. The class given is ADME, organism-based, Macaca mulatta. As to conditions: plasma. In outline:
as §1

Data set [23] is described as follows: Plasma clearance in rhesus monkey. It counts as ADME, organism-based, Macaca mulatta. In outline:
as §1

Take `CN1CCn2c(c(C3CCCCC3)c3ccc(C(=O)O)cc32)-c2ccccc2C1`: the half-inhibitory concentration (IC50) in data set [1] is 170 nM. Further, the response in the data set with Hepatitis C virus was half-maximal at 890 nM (EC50).

`CN(C)CCN1Cc2ccccc2-c2c(C3CCCCC3)c3ccc(C(=O)O)cc3n2CC1=O`: the half-inhibitory concentration (IC50) in data set [1] came to 110 nM. The same molecule came in with an EC50 in the data set on Hepatitis C virus of 260 nM.

Regarding `CN(C)CC(=O)N1CCn2c(c(C3CCCCC3)c3ccc(C(=O)O)cc32)-c2ccc(F)cc2C1`, the IC50 in [1] was determined as 60 nM. The molecule further yielded a concentration for a half-maximal effect (EC50) with Hepatitis C virus of 170 nM. The fraction unbound in data set [2], in data set [3] and in data set [4] was 0.02 each time. For the same molecule, in [5], the concentration ratio (Kp) at 6 h worked out at 8. Also, the bioavailability in data set [6] turned out to be 48%; in data set [10] it was 83%. The AUC in [7] stood at 4 µM·h; in data set [11], 17.6 µM·h. Besides, the clearance was determined as 12 mL/min/kg in [8] and 3 mL/min/kg in data set [12]. Further, the CLint scaled was 16 mL/min/kg in data set [9], 8 mL/min/kg in [13], 42 mL/min/kg in [14] and 13 mL/min/kg in [15].

For the molecule `CN(C)CC1Cn2c(c(C3CCCCC3)c3ccc(C(=O)O)cc32)-c2ccccc2CN1C` (racemic), the half-maximal inhibitory concentration (IC50) in [1] amounted to 35 nM. Further, in the data set on Hepatitis C virus, the concentration giving a half-maximal response (EC50) amounted to 140 nM.

`CCN(CC)C1CCN(C(=O)Cn2c(-c3ccc(Cl)cc3)c(C3CCCCC3)c3ccc(C(=O)O)cc32)CC1`: the IC50 in data set [1] stood at 48 nM. The EC50 in the data set with Hepatitis C virus came out at 180 nM. The bioavailability in [6] is 10%. In data set [7], this molecule had an AUC of 0.2 µM·h.

Consider `COc1ccc2c(c1)N(CCN(C)C)CCCn1c-2c(C2CCCCC2)c2ccc(C(=O)O)cc21`, for which the half-inhibitory concentration (IC50) in [1] came out at 77 nM. The molecule also had a half-maximal effective concentration (EC50) in the data set with Hepatitis C virus of 540 nM.

`CN(C)CCN1Cc2ccccc2-c2c(C3CCCCC3)c3ccc(C(=O)O)cc3n2CCC1=O`: the IC50 in [1] was 860 nM. This molecule registered an EC50 in the data set with Hepatitis C virus of 1440 nM.

In the case of `CN(C)CC1CN(C)c2ccccc2-c2c(C3CCCCC3)c3ccc(C(=O)O)cc3n21` (racemic), the half-inhibitory concentration (IC50) in data set [1] turned out to be 1920 nM. This molecule also displayed a half-maximal effective concentration (EC50) in the data set with Hepatitis C virus of 13500 nM.

In the case of `CN1Cc2ccccc2-c2c(C3CCCCC3)c3ccc(C(=O)O)cc3n2CC1=O`, the concentration for half-maximal inhibition (IC50) in [1] is 80 nM. In the data set with Hepatitis C virus, this molecule returned an EC50 of 18900 nM. For the same molecule, the fraction unbound in data set [16] was 0.003.

For the molecule `CN(C)CCN1C(=O)Cn2c(c(C3CCCCC3)c3ccc(C(=O)O)cc32)-c2ccccc21`, in data set [1], the IC50 is 130 nM. Moreover, the EC50 in the data set on Hepatitis C virus worked out at 410 nM.

As for `COc1ccc2c(c1)CN(CCN(C)C)CCn1c-2c(C2CCCCC2)c2ccc(C(=O)O)cc21`, the IC50 in data set [1] amounted to 35 nM. The molecule further gave a concentration giving a half-maximal response (EC50) in the data set on Hepatitis C virus of 100 nM.

As for `CN(C)CCN1CCn2c(c(C3CCCCC3)c3ccc(C(=O)O)cc32)-c2ccccc2C1`, in [1], the IC50 worked out at 27 nM. Further, the figures for the fraction unbound in data set [2], in data set [3] and in data set [4] were 0.07, 0.03 and 0.03, respectively. The partition ratio (Kp) at 6 h in [5] was 16. The Stability result with Hepatocyte was “Stable”. Moreover, the figures for the dose excreted in [17], in data set [18] and in [19] were 1%, 4% and less than 1%, respectively. In addition, the Activity entry is given as “Not Active” in data set [20], “Not Active” on Cytochrome P450 3A4 and “Non-toxic” in the data set with Canis familiaris. The result in the data set filed under Homo sapiens was inactive. Moreover, the figures for the bioavailability in data set [6], in [10] and in [21] were 31%, 74% and 57%, respectively. Also, the values for the AUC in data set [7], in data set [11] and in data set [22] were 4.2 µM·h, 23 µM·h and 2 µM·h, respectively. Further, the clearance in data set [8] came out at 61 mL/min/kg; in [12], 2.5 mL/min/kg; in [23], 22 mL/min/kg. The CLint scaled was found to be 100 mL/min/kg in data set [9], 26 mL/min/kg in [13], 51 mL/min/kg in data set [14] and 5 mL/min/kg in data set [15].

For the molecule `CN(C)CCN1CCn2c(c(C3CCCCC3)c3ccc(C(=O)O)cc32)-c2ccccc21`, the IC50 in data set [1] came out at 28 nM.

Regarding `CN(C)CC1Cn2c(c(C3CCCCC3)c3ccc(C(=O)O)cc32)-c2ccccc2N1C` (racemic), the IC50 in [1] came out at 43 nM. A half-maximal effect in the data set with Hepatitis C virus (EC50) was put at 160 nM.

Turning to `CN(C)CC(=O)N1CCn2c(c(C3CCCCC3)c3ccc(C(=O)O)cc32)-c2ccccc2C1`, the IC50 in [1] came to 130 nM. The EC50 in the data set on Hepatitis C virus is 220 nM.

In the case of `COc1ccc2c(c1)CN(C)CCn1c-2c(C2CCCCC2)c2ccc(C(=O)O)cc21`, the half-inhibitory concentration (IC50) in data set [1] came out at 55 nM. The midpoint of the response in the data set with Hepatitis C virus, the EC50, lay at 290 nM. In addition, the bioavailability in data set [6] came to 83%; in data set [10] it was 67%. The area under the curve (AUC) stood at 2.9 µM·h in data set [7] and 18.7 µM·h in [11]. For the same molecule, the values for the clearance in data set [8] and in data set [12] were 32 mL/min/kg and 2.9 mL/min/kg, respectively. Moreover, the intrinsic metabolic clearance (CLint scaled) stood at 43 mL/min/kg in [9], 6 mL/min/kg in [13], 16 mL/min/kg in [14] and 7 mL/min/kg in data set [15].

With `CN(C)C(=O)Cn1c(-c2ccccc2)c(C2CCCCC2)c2ccc(C(=O)O)cc21`, the concentration for half-maximal inhibition (IC50) in data set [1] turned out to be 430 nM. Moreover, the fraction unbound in data set [16] is 0.029.
